Source: article PMC9660540 (Clinical Cancer Research, 2022)
Like-named read-outs stand apart in the source and are kept apart here.

Columns and labels:
[1] = Dose-limiting toxicity and RP2D, phase Ia dose escalation; format: in vivo, human
Outline: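 Phase Ia used Bayesian logistic regression–guided escalation of the oral nanosuspension, with or without durvalumab; capsule cohorts took 75, 150 or 200 mg once daily. A DLT was non-disease-related toxicity before day 21 (monotherapy) or end of cycle 2 (combination), e.g. grade ≥4 neutropenia >7 days or grade ≥3 nonhematologic toxicity.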

[2] = Plasma pharmacokinetics of AZD4635 and active metabolite in patients; format: in vivo, human; conditions: for half-life: plasma, oral
[3] = tested on: metastatic castration-resistant prostate cancer (mCRPC); test: Tumor response; format: in vivo, human
[4] = tested on: metastatic castration-resistant prostate cancer (mCRPC); test: PSA response in patients with mCRPC; format: in vivo, human
[5] = tested on: metastatic castration-resistant prostate cancer (mCRPC); format: in vivo, human
Outline: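 For the signature, baseline whole-blood RNA (PAXgene) was hybridized (25–100 ng) to a 770-gene NanoString panel and ComBat batch-corrected. The score was the median of normalized log2 expression of 14 adenosine genes; the cohort median split high from low.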

[6] = tested on: colorectal cancer (IO-naïve); test: Tumor response; format: in vivo, human
CYP1A2 = conditions: clinical drug–drug interaction study with fluvoxamine; ref [34]; cited from earlier work
[7] = tested on: intratumoral adenosine signaling; conditions: ref [12], cited from earlier work

In the case of `Cc1cc(-c2nnc(N)nc2-c2ccc(F)cc2)cc(Cl)n1` [AZD4635], the DLTs ([1]; capsule formulation, doses of up to 200 mg) is reported as “no DLTs”, the “Patients with a DLT” value ([1]; phase Ia, nanosuspension monotherapy 75 mg or 100 mg once daily) is reported as “No patients” and the “Patients with DLTs” value ([1]; phase Ia, nanosuspension monotherapy 125 mg twice daily, out of 3 patients) is reported as 2. The “Accumulation in exposure (Cmax and AUC)” value ([2]; following multiple dosing) was “minimal accumulation”, the PK profile ([2]; human, in vivo) was “linear and dose-proportional” and the half-life ([2]; human, median t1/2, after a single dose, across doses) was 7.92 to 14.5 h. The half-life ([2]; human, t1/2, overall (range, 11–24 hours)) was about 14 h, the “Disease control rate (DCR; CR, PR, or SD for at least 22 weeks)” value ([3]; mCRPC) was 18.0% and the Duration of response ([3]; mCRPC responders, monotherapy and plus durvalumab together) was 2.3 to 34.0 months. The Tumor responses ([3]; mCRPC, responders/evaluable) was 2/39, the “Confirmed PR” value ([3]; mCRPC, tumor response–evaluable population) was 2 patients and the “Confirmed PSA responses” value [4] was 3.3%. For the same molecule, the PSA50 response [4] was 5.0%, the Prostate-specific antigen responses ([4]; responders/evaluable) was 3/60 and the “Median PFS” value [5] was 10.1 weeks. For the same molecule, the “PFS probability at 24 weeks” value [5] was 24.2%, the “PFS probability at 24 weeks” value ([5]; AZD4635 monotherapy or plus durvalumab, high blood-adenosine signature) was 48.9% and the “PFS probability at 24 weeks” value ([5]; AZD4635 monotherapy or plus durvalumab, low blood-adenosine signature) was 20.6%. The “Best response of stable disease (SD) after a minimum of 2 cycles” value [6] was 9 (45.0%) n (%), the Metabolism (CYP1A2) was “primarily metabolized by CYP1A2” and the “Patients with concordant increases in gene-expression signatures of cytolytic activity and IFNG signaling” value ([7]; among the 5 patients with decreased adenosine signaling) was 4 patients. For the same molecule, the “Patients in whom intratumoral adenosine signaling decreased” value ([7]; nanosuspension 75 or 100 mg, 2 weeks of monotherapy, of 7 patients) was 5 patients.
